Screens (PubChem)
Calpain2 inh – inhibitors of pig calpain II, primary screen, biochemical, fluorogenic peptide substrate, 1536-well | purified calpain II, 30 min | inhibition, % at 16 µM | 220,000 tested, 0.37% active | AID 1236, 2008;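 active = inhibition above about 50%, limit read from the data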
Lmaj promast – Leishmania major promastigote growth inhibition, primary screen; Leishmania major promastigotes, resazurin fluorescence viability; inhibition, % at 10 µM; 200,000 tested, 9% active; AID 1063, 2008; in the data active = inhibition above about 50%;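 note: promastigotes grown with compound for 44 hours at 28 °C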
Rad51 HR inh – human RAD51 strand exchange inhibitors, primary screen, biochemical, fluorescence. DNA repair protein RAD51 homolog 1 (Homo sapiens), Q06609. hRad51 DNA strand exchange, fluorescence dequenching. inhibition, % at 10 µM. 200,000 tested, 0.085% active. AID 1385, 2008;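 active = inhibition above 40% at the single screening dose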;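 note: 0% = DMSO control wells and 100% = blanks with heterologous ssDNA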
Target sequence (Q06609 whole entry, looked up): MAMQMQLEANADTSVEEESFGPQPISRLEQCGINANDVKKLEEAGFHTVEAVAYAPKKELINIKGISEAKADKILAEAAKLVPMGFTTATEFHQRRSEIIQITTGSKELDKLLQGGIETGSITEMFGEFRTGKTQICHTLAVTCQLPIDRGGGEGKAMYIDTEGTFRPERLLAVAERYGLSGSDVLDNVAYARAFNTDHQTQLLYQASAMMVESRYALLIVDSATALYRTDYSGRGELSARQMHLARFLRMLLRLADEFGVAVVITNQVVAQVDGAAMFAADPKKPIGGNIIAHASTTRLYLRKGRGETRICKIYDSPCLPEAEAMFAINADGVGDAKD
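System: human Rad51 nucleoprotein filaments preassembled on unlabelled ssDNA. Reagent: labelled 47-mer dsDNA for strand exchange. Schedule: 30-min compound preincubation and 15-min exchange, both room temperature. Measured by: FRET fluorescence dequenching, excitation 485 nm, emission 520 nm. Read-out: Fluorescence-based percent inhibition, control- and blank-normalised. Benchmarks: plate controls and plate blanks.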
PMI act hi M6P – human PMI activators, high substrate, primary screen, biochemical, fluorescence intensity, near-saturating mannose 6-phosphate. Mannose-6-phosphate isomerase (Homo sapiens), P34949. coupled PMI enzyme assay, resazurin fluorescence, 20 min; stronger effect = higher value; 1 = untreated enzyme, 0 = substrate-free blank. activation factor at 20 µM. 190,000 tested, 0.34% active;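 active = activation factor of 2 or more at 20 µM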
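assay system = human phosphomannose isomerase with PGI, G6PDH, diaphorase coupling enzymes | quantity = 15 ng/mL PMI | incubation = enzyme reaction with compound 20 min at room temperature | medium = HEPES pH 7.4 buffer with MgCl2 and Tween-20 | compound dosing = one concentration, 20 µM, in 1% DMSO | measured by = Diaphorase-driven resazurin-to-resorufin fluorescence, excitation 544, emission 590 nm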
PMI act – activators of human PMI, primary screen, biochemical, fluorescence intensity, near-Km mannose 6-phosphate. Mannose-6-phosphate isomerase (Homo sapiens), P34949. purified human PMI, coupled resazurin fluorescence, 20 min; stronger effect = higher value; 1 = vehicle control, 0 substrate-free wells. activation factor at 20 µM. 190,000 tested, 0.005% active. AID 1214, 2008;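 active = activation factor of 2 or more at 20 µM, relative to plate controls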
WT yeast gro inh – growth inhibition of WT strain, primary screen, mitochondrial fusion inhibitor project, WT and mutant strains, chemical genetic; AID 1362, 2008; 190,000 tested, 2.1% active; inhibition, % at 10 µM; mitochondrial fusion phenotypic screen; in the data active = inhibition above about 58%; tested in S. cerevisiae
The depositor's hits bear a star. Sampled rows, rich in hits. Any-hit rate of the full collection: about 9.8%.

COc1cccc(/C=N/n2c(SC)nnc2-c2ccccc2)c1O was read as Calpain2 inh -29.9, Lmaj promast -8.7, Rad51 HR inh -5.7, PMI act hi M6P 0.8, PMI act 0.9 and WT yeast gro inh -4.0.
O=C(CCN1CCN(C/C=C/c2ccccc2)CC1)Nc1ccccc1 was read as Calpain2 inh -43.0, Lmaj promast 93.4*, Rad51 HR inh 0.3, PMI act hi M6P 0.9, PMI act 0.9 and WT yeast gro inh 5.0.
COc1ccc(O)c(N)c1 was read as Calpain2 inh -20.9, Lmaj promast 98.4*, Rad51 HR inh 11.7, PMI act hi M6P 1, PMI act 0.8 and WT yeast gro inh -11.6.
Cc1ccc(-n2nc3c(c2NC(=O)c2ccc4c(c2)OCO4)CS(=O)C3)cc1 (stereo not drawn) was read as Calpain2 inh -17.3, Lmaj promast -3.0, Rad51 HR inh -2.2, PMI act hi M6P 1, PMI act 1.1 and WT yeast gro inh -10.5.
Screening CC(=O)c1ccc(Oc2cc(-c3ccccc3)nc(-c3ccccc3)n2)cc1 returned Calpain2 inh -5.3, Lmaj promast 37.9, PMI act hi M6P 0.9, PMI act 0.8 and WT yeast gro inh -11.5.
For COc1cccc(NC(=O)Nc2ccc(C(C)(C)C)cc2)c1 the results were Calpain2 inh 25.1, Lmaj promast 1.3, Rad51 HR inh -24.6, PMI act hi M6P 0.9, PMI act 0.8 and WT yeast gro inh 62.7*.
Screening COC(=O)NCN1C(=O)C2C3C=CC(C3)C2C1=O (stereo not drawn) returned Calpain2 inh 29.6, Lmaj promast 0.5, Rad51 HR inh 6.9, PMI act hi M6P 1.1, PMI act 1 and WT yeast gro inh 5.1.
For COC(=O)c1ccc(OC)c(CSc2nnc(COc3ccc(Cl)cc3)o2)c1 the results were Calpain2 inh 50.6*, Lmaj promast -0.9, Rad51 HR inh -4.4, PMI act hi M6P 0.8, PMI act 0.8 and WT yeast gro inh 50.5.
O=C(c1cc(COc2ccc(F)cc2F)on1)N1CCSCC1 was read as Calpain2 inh -30.3, Lmaj promast -7.8, Rad51 HR inh -0.6, PMI act hi M6P 1, PMI act 0.9 and WT yeast gro inh -4.9.
Screening COc1ccc(S(=O)(=O)Nc2ccc(F)cc2)cc1N(C)S(=O)(=O)c1ccc(Cl)cc1 returned Calpain2 inh -12.9, Lmaj promast 100.2*, Rad51 HR inh 2.0, PMI act hi M6P 0.9, PMI act 0.8 and WT yeast gro inh 17.5.
COC(=O)c1sccc1NC(=O)CC1C(=O)NCCN1C(=O)c1ccc(F)cc1 (stereo not drawn) was read as Calpain2 inh -14.8 and Rad51 HR inh -6.2.
c1ccc(CCn2nnnc2C(c2cccnc2)N2CCN(c3nc4ccccc4s3)CC2)cc1 (stereo not drawn) was read as Calpain2 inh -63.4, Lmaj promast 100.4*, Rad51 HR inh 3.1, PMI act hi M6P 0.8, PMI act 0.8 and WT yeast gro inh 31.1.
O=C(O)/C=C/c1ccc2ccccc2n1 was read as Calpain2 inh -18.2, Lmaj promast -2.9, Rad51 HR inh 5.2, PMI act hi M6P 1, PMI act 1 and WT yeast gro inh -32.1.
Screening CC1CCc2sc3nc(NCc4ccco4)n4ncnc4c3c2C1 (stereo not drawn) returned Calpain2 inh 16.4, Lmaj promast 5.0, Rad51 HR inh 3.1, PMI act hi M6P 0.9, PMI act 0.9 and WT yeast gro inh 82.3*.
`Cc1cc(C)cc(C(=O)NCC(=O)OCC(=O)NCC(F)(F)F)c1` gave Calpain2 inh -12.5, Lmaj promast 7.9, Rad51 HR inh 2.7, PMI act hi M6P 1, PMI act 1 and WT yeast gro inh -0.4.
Cc1ccc(N(C(=O)CCC(=O)Nc2cc(C)on2)C(C(=O)NC2CCCC2)c2ccccc2)cc1 (stereo not drawn) was read as Calpain2 inh 24.9, Lmaj promast 9.8, Rad51 HR inh -2.4, PMI act hi M6P 1, PMI act 1 and WT yeast gro inh -10.9.
`CC(=O)NCCC(=O)NCc1ccc(F)cc1` gave Calpain2 inh -29.4, Lmaj promast -5.9, Rad51 HR inh -1.1, PMI act hi M6P 1 and PMI act 1.
`Cc1ccc(C(=O)N2CC(C)SC2=Nc2cccc(S(=O)(=O)N(C)C)c2)cc1` (stereo not drawn) gave Calpain2 inh -2.8, Lmaj promast 94.6*, Rad51 HR inh 0.7, PMI act hi M6P 1.1, PMI act 1 and WT yeast gro inh -12.5.
Screening CCOC(=O)c1cc(-c2ccc(OC)cc2)nn1-c1ccc(C(=O)O)cc1 returned Calpain2 inh 11.6, Lmaj promast -1.6, Rad51 HR inh -0.3, PMI act hi M6P 0.9, PMI act 1.1 and WT yeast gro inh -5.8.
`CN(CCCNC(=O)c1cccn2c(=O)c3ccccc3nc12)Cc1ccccc1` gave Calpain2 inh -258.8, Lmaj promast 100.1*, Rad51 HR inh -4.5, PMI act hi M6P 1, PMI act 1 and WT yeast gro inh -2.0.
O=C(COC(=O)CNC(=O)c1ccco1)NCc1ccc(F)cc1 was read as Calpain2 inh -2.9, Lmaj promast -9.4, Rad51 HR inh 2.3, PMI act hi M6P 1.2, PMI act 1.3 and WT yeast gro inh -6.1.
For O=C(CSc1nnc(-c2ccco2)c(-c2ccco2)n1)Nc1ccccc1 the results were Calpain2 inh -17.4, Lmaj promast 74.7*, Rad51 HR inh -2.7, PMI act hi M6P 0.6, PMI act 0.8 and WT yeast gro inh 54.3.
`CC(=O)NC1C(OCc2ccccc2)OC2COC(C)(C)OC2C1O` (stereo not drawn) gave Calpain2 inh -5.3, Lmaj promast 10.1, Rad51 HR inh 3.8, PMI act hi M6P 0.9, PMI act 0.9 and WT yeast gro inh 1.5.
For O=C(NC(=S)NC1CCCc2ccccc21)c1ccco1 (stereo not drawn) the results were Calpain2 inh 6.0, Lmaj promast 3.9, Rad51 HR inh 7.4, PMI act hi M6P 1, PMI act 1 and WT yeast gro inh 73.2*.
Screening O=C(c1ccc(Br)s1)N1CCN(Cc2ccc3c(c2)OCO3)CC1 returned Calpain2 inh 9.2, Lmaj promast 81.9*, Rad51 HR inh -3.2, PMI act hi M6P 0.9, PMI act 0.9 and WT yeast gro inh 12.6.
`O=C(c1ccc(Cl)c(Cl)c1)N(Cc1ccco1)c1ccc(O)cc1` gave Calpain2 inh -18.3, Lmaj promast 70.0*, Rad51 HR inh -7.5, PMI act hi M6P 0.9, PMI act 0.9 and WT yeast gro inh 9.6.
For COc1cccc(N2CCN(C(=O)Nc3ccccc3Cl)CC2)c1 the results were Calpain2 inh 4.5, Lmaj promast 9.2, Rad51 HR inh 0.2, PMI act hi M6P 0.9, PMI act 1 and WT yeast gro inh 8.1.
